PP5 primary: PP5 phosphatase inhibitors, primary screen, biochemical, fluorescence; AID 1987, 2009; inhibition, % at 6.7 µM; purified PP5c, OMFP substrate fluorescence; 320,000 tested, 0.18% active;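 active = inhibition above the campaign's mean inhibition across all tested compounds plus 3 SD, cut at about 9.5% in these data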;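 note: 0% = DMSO only and 100% = 100 µM cantharidin control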
UCH37 DUB inh: inhibitors of human UCH37 deubiquitinase, primary screen, biochemical, Ub-AMC cleavage, fluorescence | 330,000 tested, 0.33% active | purified proteasome/UCH37 | inhibition, % (no concentration beside the values);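 active = mean inhibition over replicate wells above about 20%, limit read from the data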;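 note: 0% = compound-free wells with enzyme and 100% = wells lacking proteasome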
Target sequence (Q9Y5K5 whole entry, looked up): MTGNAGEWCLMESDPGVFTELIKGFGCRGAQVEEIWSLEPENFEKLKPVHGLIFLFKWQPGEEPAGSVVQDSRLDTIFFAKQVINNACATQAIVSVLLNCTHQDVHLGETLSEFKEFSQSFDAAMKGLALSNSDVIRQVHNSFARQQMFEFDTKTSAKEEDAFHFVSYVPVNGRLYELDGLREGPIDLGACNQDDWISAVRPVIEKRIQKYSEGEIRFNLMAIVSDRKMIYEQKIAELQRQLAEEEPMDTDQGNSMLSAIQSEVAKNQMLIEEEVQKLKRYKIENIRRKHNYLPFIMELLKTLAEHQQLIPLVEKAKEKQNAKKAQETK
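system = Proteasome-associated human UCH37 deubiquitinase | amount = 0.15 nM proteasome as dispensed | medium = pH 7.4 Tris-HCl (50 mM) with ovalbumin, ATP-MgCl2, DTT | incubation = 30 min preincubation with enzyme, 25 min cleavage at room temperature | detection = AMC fluorescence 355/460 nm | read-out basis = percent inhibition | controls = no-proteasome and no-compound wells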
UBC13 polyUb: UBC13 polyubiquitin chain formation inhibitors, primary screen, biochemical, TR-FRET, uHTS | Ubiquitin-conjugating enzyme E2 N (Homo sapiens), P61088 | inhibition, % at 20 µM | 330,000 tested, 0.47% active | AID 485273, 2010; in the data active = inhibition above about 45%, passing the limit was not always enough
Target sequence (P61088 whole entry, looked up): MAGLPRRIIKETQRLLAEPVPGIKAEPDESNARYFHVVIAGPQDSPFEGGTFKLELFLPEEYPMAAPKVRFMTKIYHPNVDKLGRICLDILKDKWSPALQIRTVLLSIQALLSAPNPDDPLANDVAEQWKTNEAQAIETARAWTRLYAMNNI
PREPL inhibitor: PREPL enzyme inhibitors, primary screen, biochemical, fluorescence polarization; recombinant PREPL, fluorescence polarization activity-based probe; AID 2751, 2010; Prolyl endopeptidase-like (Homo sapiens), Q4J6C6; inhibition, % at 5.96 µM; 320,000 tested, 0.68% active;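 note: 0% = enzyme with DMSO and 100% = wells lacking enzyme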
CTSL1 counter: Fasciola hepatica cathepsin L1 inhibitors, primary screen, counter-screen for PFM18AAP inhibitor project, biochemical, QFRET, fluorogenic peptide substrate. recombinant F. hepatica cathepsin L1, Z-Leu-Arg-MCA fluorescence. inhibition, % at 5.96 µM. 300,000 tested, 0.49% active. AID 1906, 2009;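 active = inhibition above the mean of all tested compounds plus 3 SD, set per screening campaign, cut at about 17% in these data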;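 note: 0% = plate median of test compound wells and 100% = 1 µM Z-Phe-Ala-diazomethylketone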
PP1 counter: PP1-alpha phosphatase inhibitors, primary screen, counter-screen for PP5 inhibitor project, biochemical, fluorescence, OMFP substrate, single point. purified PP1alpha. Serine/threonine-protein phosphatase PP1-alpha catalytic subunit (Homo sapiens), P62136. 320,000 tested, 0.9% active. inhibition, % at 6.7 µM;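 active = inhibition above the mean inhibition of all tested compounds plus 3 SD, computed separately for each screening campaign, cut at about 15% in these data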
PREPL confirm: human PREPL enzyme inhibitors, confirmation, biochemical, fluorescence polarization | 2,000 tested, 67% active | recombinant PREPL, fluorescence polarization activity probe | shares compounds with PREPL inhibitor | inhibition, % at 5.96 µM;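 note: 0% = protein with DMSO and 100% = wells lacking protein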
Active calls of the source: *; nt = not tested or not shown. An excerpt weighted towards active compounds, which were near 2.3% of everything screened. Cut-off read from the data, not from the text of the source, unless noted: active = inhibition above about 43%; inactive = the rest.

SMILES	PP5 primary	UCH37 DUB inh	UBC13 polyUb	PREPL inhibitor	CTSL1 counter	PP1 counter	PREPL confirm
CN(C)CCCNC(=O)/C(=C\c1ccc(-c2ccc(Br)cc2)o1)NC(=O)c1ccccc1	3.7	-8.1	22.5	14.4	-0.1	2.4	nt
Cc1cc2cc(CNC(=O)c3ccc(Br)o3)ccc2[nH]1	3.1	7.3	-11.0	53.1*	-0.1	8.1	23.8
O=C(NCCc1ccccc1)c1ccc2c(c1)S(=O)(=O)c1cc(Cl)ccc1C2=O	4.2	-1.8	-18.7	56.2*	nt	2.0	19.5
Cc1ccc(NN=C(C#N)C(N)=S)c(C)c1	nt	8.4	nt	nt	nt	nt	nt
CC(=O)Nc1ccc(C(=O)Cn2c3[n+](c4c(F)c(F)ccc42)CCCCC3)cc1	1.3	0.1	7.1	47.2*	0.7	4.9	56.3*
S=C(NCc1ccco1)N1CCN(c2nc(-c3ccc(Cl)cc3)cs2)CC1	1.4	-0.5	2.0	3.3	0.3	4.3	nt
O=C(Nc1ccccc1)C1=C[C@@H](c2coc3ccccc3c2=O)C[C@@H](OCc2ccc(CO)cc2)O1	3.5	0.6	-5.1	48.6*	-4.0	4.1	47.9*
CCCn1cnc2cc(NCc3ccc(Br)cc3)ccc21	0.7	-7.8	12.2	49.1*	-3.8	0.1	46.0*
Nc1nonc1-n1nnc(C(=O)NN=Cc2c[nH]c3ccccc23)c1-c1ccccc1	nt	-25.9	nt	nt	nt	nt	nt
O=C(/C=C/c1cn(-c2ccccc2)nc1-c1cccnc1)N1CCCC1	nt	2.4	nt	nt	nt	nt	nt
O=C1NN(c2ccccc2)C(=O)/C1=C\c1cccc(OC(=O)c2cccs2)c1	-2.1	7.5	-19.2	57.0*	-1.2	4.3	34.0
Nc1nc(-c2ccccc2)c(N=Nc2ccccc2Cl)s1	3.8	14.4	-196.7	61.4*	4.0	-1.3	62.2*
COc1ccc(C2CC(=O)Oc3c(C(CCN4CCCC(C)C4)c4ccc(N(C)C)cc4)c(OC)cc(OC)c32)cc1 (stereo not drawn)	2.8	1.4	34.8	44.3*	-2.8	5.1	60.4*
Cc1ccc(C(=O)Oc2cc(C)n(C)c(=O)c2)cc1	1.4	1.5	-7.2	47.3*	-7.0	-4.5	26.1
CCC(C)[C@H](NC(=O)OC(C)(C)C)C(=O)NN=Cc1cccc2nccnc12 (stereo partly drawn)	nt	5.1	nt	nt	nt	nt	nt
C(=N\Nc1nc2ccccc2[nH]1)/c1c[nH]c2ccccc12	4.9	nt	0.6	49.1*	3.7	1.5	54.1*
COCCn1c(CN(C)Cc2ccccc2)nc2c1c(=O)n(C)c(=O)n2C	-3.5	3.1	0.8	53.0*	3.8	-4.9	36.6
COc1ccccc1Nc1c2c(nc3ccc(N)cc13)CCCC2	4.9	2.9	-9.4	43.6*	3.7	0.2	26.8
Cc1cccc(OCC(=O)Nc2ccc(N3CCN(C(=O)c4ccccc4)CC3)cc2)c1	1.0	3.6	5.2	55.0*	0.1	6.0	58.0*
CC1=NCC(C)c2c1[nH]c1ccccc21 (stereo not drawn)	-0.2	-75.2	4.7	44.6*	2.7	3.3	8.1
N#C/C(=C/c1ccc(O)c(O)c1)c1nc2ccccc2[nH]1	2.0	nt	-132.3	59.7*	4.8	3.6	47.5*
CC#C[C@]1(O)CC[C@H]2[C@@H]3CCC4=CC(=O)CCC4=C3[C@@H](c3ccc(N(C)C)cc3)C[C@@]21C	1.6	3.1	-12.2	49.9*	2.0	9.0	46.5*
C#CCOCCOCCOCCNc1nc(N2CCN(C(=O)[C@H](CCCCN)n3cc([C@@H](N)CO)nn3)CC2)nc(N2CCN(C(=O)[C@H](Cc3cc4ccccc4[nH]3)n3cc([C@@H](N)CC(C)C)nn3)CC2)n1	0.9	5.2	99.7*	51.5*	0.4	5.1	50.8*
COc1ccc(C=NNC(=O)c2cccc([N+](=O)[O-])c2)cc1OC(=O)c1ccc(C)cc1	nt	2.9	nt	nt	nt	nt	nt
C#CCOCCOCCOCCNc1nc(N2CCN(C(=O)C([C@@H](C)CC)n3cc(C(N)CO)nn3)CC2)nc(N2CCN(C(=O)C([C@@H](C)CC)n3cc(C(N)COC(=O)C(F)(F)F)nn3)CC2)n1 (stereo partly drawn)	3.2	8.3	30.0	15.8	11.2	6.7	nt
SMILES	PP5 primary	UCH37 DUB inh	UBC13 polyUb	PREPL inhibitor	CTSL1 counter	PP1 counter	PREPL confirm
NC(N)=NN=Cc1ccc(Cl)c([N+](=O)[O-])c1	nt	6.0	nt	nt	nt	nt	nt
Cc1cc(C)c2[nH]c(O)c(N=NC(=O)c3cc4c(s3)CCCC4)c2c1	-0.1	3.5	-11.0	17.6	0.1	-2.2	nt
COc1ccc(N2CCN(C(=O)Cc3coc4cc(C)ccc34)CC2)cc1	2.9	0.9	-7.5	19.0	-0.6	-2.2	nt
O=C(CN1CCN(c2ccc(O)cc2)CC1)Nc1cc([N+](=O)[O-])ccc1Cl	2.0	4.9	8.0	52.1*	1.8	4.1	53.3*
CC(=NOC(=O)c1ccc(C)cc1)c1cccs1	nt	3.2	nt	nt	nt	nt	nt
CC(C)c1ccc2[nH]c(O)c(N=NC(=S)NCCc3ccccc3)c2c1	4.7	2.7	-5.6	4.8	3.0	7.2	nt
CCCCCC(=O)N=Nc1c(O)[nH]c2ccc([N+](=O)[O-])cc12	0.5	0.7	-5.8	15.6	-2.0	1.3	nt
CC1S/C(=N/N=Cc2cccc([N+](=O)[O-])c2)NC1=O (stereo not drawn)	nt	2.6	nt	nt	nt	nt	nt
Cc1cc(C(=O)COC(=O)c2ccc[nH]c2=O)c(C)n1-c1ccccc1F	0.4	5.0	1.0	10.9	-4.0	2.5	nt
Cn1c(N2CCOCC2)nc2c1c(=O)n(Cc1ccc(Cl)c(Cl)c1)c(=O)n2C	-0.6	3.2	9.0	43.5*	9.5	-0.6	26.4
COc1ccc(C=NN2CCN(Cc3ccccc3)CC2)cc1	nt	2.9	nt	nt	nt	nt	nt
NC(=O)c1cccn1-c1ncc(C(F)(F)F)cc1Cl	-2.7	1.8	-3.5	14.6	-0.9	-0.8	nt
CN(C)c1ccc(CNc2ccc3c(c2)ncn3C(C)(C)C)cc1	1.3	0.1	-0.3	43.4*	5.3	-0.5	27.8
COc1ccc(C2c3ccc4ccccc4c3Oc3ncn(CCN4CCOCC4)c(=N)c32)cc1OC (stereo not drawn)	3.1	10.8	-2.1	46.2*	-0.3	1.3	35.6
C#CCOCCOCCOCCNc1nc(N2CCN(C(=O)[C@H](CCC(=O)O)n3cc(C(N)Cc4ccc(O)cc4)nn3)CC2)nc(N2CCN(C(=O)[C@H](Cc3cc4ccccc4[nH]3)n3cc(C(N)CC(C)C)nn3)CC2)n1 (stereo partly drawn)	0.8	1.9	19.5	46.0*	2.2	-2.2	38.4
O=c1cc(-c2ccc(O)cc2)oc2c(-c3c(O)cc(O)c4c(=O)cc(-c5ccc(O)cc5)oc34)c(O)cc(O)c12	nt	7.3	-14.2	50.6*	nt	nt	15.1
O=c1c2ccccc2nc(/C=C/c2cccnc2)n1Cc1ccccc1	nt	11.1	nt	nt	nt	nt	nt
CCOC(=O)c1ccccc1NC(=O)c1c(O)c2ccccc2n(CC)c1=O	0.6	-0.4	17.1	-7.0	-0.4	-3.4	nt
